Assay results published in ChEMBL document CHEMBL5661979, “Pharmacological inhibition of BMK1 suppresses tumor growth through promyelocytic leukemia protein” (Cancer Cell, 2010).

What was measured:
[1] = target: T1, Phosphatidylinositol 5-phosphate 4-kinase type-2 alpha (Homo sapiens) (UniProt P48426); experiment: Inhibition of PIP5K2A LIP1 site in human HeLa cells lysate at 2 uM pre incubated for 15 mins followed by ADP acyl phosphate probe addition and measured after 10 mins by LC-MS/MS analysis relative to control; assay type: subcellular; settings: time 25.0 min
T1 sequence (whole entry): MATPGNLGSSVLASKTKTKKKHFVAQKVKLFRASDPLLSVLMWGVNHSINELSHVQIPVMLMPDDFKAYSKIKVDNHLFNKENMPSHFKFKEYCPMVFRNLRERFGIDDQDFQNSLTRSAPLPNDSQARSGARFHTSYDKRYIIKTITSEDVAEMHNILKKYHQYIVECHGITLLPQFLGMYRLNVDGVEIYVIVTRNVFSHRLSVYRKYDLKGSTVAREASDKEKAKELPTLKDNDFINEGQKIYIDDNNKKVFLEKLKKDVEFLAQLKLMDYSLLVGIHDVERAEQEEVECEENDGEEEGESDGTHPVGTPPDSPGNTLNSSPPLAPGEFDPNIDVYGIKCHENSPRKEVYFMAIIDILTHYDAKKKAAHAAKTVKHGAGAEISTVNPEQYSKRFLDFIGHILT

[2] = target: Serine/threonine-protein kinase tousled-like 1 (Homo sapiens, UniProt Q9UKI8); experiment: Inhibition of TLK1 in human HeLa cells lysate pre incubated for 15 mins followed by ADP acyl phosphate probe addition and measured after 10 mins by LC-MS/MS analysis; assay type: subcellular
[3] = target: Non-receptor tyrosine-protein kinase TNK1 (Homo sapiens, UniProt Q13470); experiment: Inhibition of TNK1 in human HeLa cells lysate pre incubated for 15 mins followed by ADP acyl phosphate probe addition and measured after 10 mins by LC-MS/MS analysis; assay type: subcellular
[4] = target: Serine/threonine-protein kinase Chk2 (Homo sapiens, UniProt O96017); experiment: Inhibition of CHK2 in human HeLa cells lysate at 50 uM pre incubated for 15 mins followed by ADP acyl phosphate probe addition and measured after 10 mins by LC-MS/MS analysis relative to control; assay type: subcellular; settings: time 25.0 min
[5] = target: Calcium/calmodulin-dependent protein kinase type II subunit gamma (Homo sapiens, UniProt Q13555); experiment: Inhibition of CAMK2g in human HeLa cells lysate pre incubated for 15 mins followed by ADP acyl phosphate probe addition and measured after 10 mins by LC-MS/MS analysis; assay type: subcellular
In short: (§1)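 KiNativ-type profiling in HeLa lysate (5 mg/mL total protein). Lysate preincubated 15 min with inhibitor at 50, 10, 2, 0.8 or 0 μM, then ATP or ADP acylphosphate probe added (5 μM final) for 10 min. Reaction stopped with urea and analysed by targeted MS, using up to four fragment ions per kinase peptide-probe conjugate. % inhibition calculated against untreated lysate. Duplicate reactions.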

[6] = MRT in Sprague-Dawley rat at 1 mg/kg, iv measured up to 8 hrs by LC-MS/MS analysis; assay type: ADME, organism-based; settings: in vivo
[7] = target: T1, Phosphatidylinositol 5-phosphate 4-kinase type-2 alpha (Homo sapiens); experiment: Inhibition of PIP5K2A in human HeLa cells lysate at 50 uM pre incubated for 15 mins followed by ATP acyl phosphate probe addition and measured after 10 mins by LC-MS/MS analysis relative to control; assay type: subcellular; settings: time 25.0 min
[8] = Inhibition of CK1g1/g2/g3 in human HeLa cells lysate at 10 uM pre incubated for 15 mins followed by ADP acyl phosphate probe addition and measured after 10 mins by LC-MS/MS analysis relative to control; settings: 25 min, condition cancer
[9] = target: Ribosomal protein S6 kinase alpha-5 (Homo sapiens, UniProt O75582); experiment: Inhibition of MSK1 domain 1 in human HeLa cells lysate at 50 uM pre incubated for 15 mins followed by ATP acyl phosphate probe addition and measured after 10 mins by LC-MS/MS analysis relative to control; assay type: subcellular; settings: time 25.0 min
[10] = target: Interleukin-1 receptor-associated kinase 1 (Homo sapiens, UniProt P51617); experiment: Inhibition of IRAK1 in human HeLa cells lysate at 10 uM pre incubated for 15 mins followed by ATP acyl phosphate probe addition and measured after 10 mins by LC-MS/MS analysis relative to control; assay type: subcellular; settings: time 25.0 min
[11] = target: Dual specificity protein kinase CLK3 (Homo sapiens, UniProt P49761); experiment: Inhibition of CLK3 in human HeLa cells lysate at 50 uM pre incubated for 15 mins followed by ADP acyl phosphate probe addition and measured after 10 mins by LC-MS/MS analysis relative to control; assay type: subcellular; settings: time 25.0 min
[12] = target: T2, Calcium/calmodulin-dependent protein kinase type 1D (Homo sapiens, UniProt Q8IU85); experiment: Inhibition of CAMK1d in human HeLa cells lysate at 2 uM pre incubated for 15 mins followed by ATP acyl phosphate probe addition and measured after 10 mins by LC-MS/MS analysis relative to control; assay type: subcellular; settings: time 25.0 min; in short: as §1
Target sequence in this assay (Q8IU85 whole entry, looked up): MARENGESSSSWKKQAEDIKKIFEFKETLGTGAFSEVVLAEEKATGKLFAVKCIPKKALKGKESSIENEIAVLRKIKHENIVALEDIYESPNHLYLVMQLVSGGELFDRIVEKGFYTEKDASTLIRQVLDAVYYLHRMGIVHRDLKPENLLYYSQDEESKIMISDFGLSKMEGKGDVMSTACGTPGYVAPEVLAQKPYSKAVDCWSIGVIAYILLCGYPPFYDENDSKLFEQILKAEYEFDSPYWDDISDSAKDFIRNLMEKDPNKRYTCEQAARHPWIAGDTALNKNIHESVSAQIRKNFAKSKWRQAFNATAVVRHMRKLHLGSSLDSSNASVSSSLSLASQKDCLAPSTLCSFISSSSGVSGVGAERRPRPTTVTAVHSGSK

[13] = Inhibition of MSK1/2 in human HeLa cells lysate at 10 uM pre incubated for 15 mins followed by ADP acyl phosphate probe addition and measured after 10 mins by LC-MS/MS analysis relative to control; settings: 25 min, condition cancer
[14] = target: Mitogen-activated protein kinase kinase kinase 11 (Homo sapiens, UniProt Q16584); experiment: Inhibition of MLK3 in human HeLa cells lysate at 2 uM pre incubated for 15 mins followed by ATP acyl phosphate probe addition and measured after 10 mins by LC-MS/MS analysis relative to control; assay type: subcellular; settings: time 25.0 min
[15] = target: Serine/threonine-protein kinase B-raf (Homo sapiens, UniProt P15056); experiment: Inhibition of BRAF in human HeLa cells lysate at 10 uM pre incubated for 15 mins followed by ADP acyl phosphate probe addition and measured after 10 mins by LC-MS/MS analysis relative to control; assay type: subcellular; settings: time 25.0 min; in short: as §1
[16] = target: Serine/threonine-protein kinase 38 (Homo sapiens, UniProt Q15208); experiment: Inhibition of NDR1 in human HeLa cells lysate pre incubated for 15 mins followed by ATP acyl phosphate probe addition and measured after 10 mins by LC-MS/MS analysis; assay type: subcellular
[17] = Inhibition of CDK5/PRKX/PRKY in human HeLa cells lysate pre incubated for 15 mins followed by ATP acyl phosphate probe addition and measured after 10 mins by LC-MS/MS analysis; assay type: subcellular
In short: (§2)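 KiNativ profiling in HeLa lysate (5 mg/mL total protein). Lysate incubated 15 min with inhibitor at 50, 10, 2, 0.8 or 0 μM. ATP or ADP acylphosphate probe then added (5 μM final) and reacted 10 min. Reaction stopped with urea and analysed by targeted MS, using up to four fragment ions per kinase peptide-probe conjugate. % inhibition taken against untreated lysate. Run in duplicate.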

[18] = Inhibition of MST4/YSK1 in human HeLa cells lysate at 10 uM pre incubated for 15 mins followed by ATP acyl phosphate probe addition and measured after 10 mins by LC-MS/MS analysis relative to control; settings: 25 min, condition cancer
[19] = target: Serine/threonine-protein kinase tousled-like 2 (Homo sapiens, UniProt Q86UE8); experiment: Inhibition of TLK2 in human HeLa cells lysate at 10 uM pre incubated for 15 mins followed by ADP acyl phosphate probe addition and measured after 10 mins by LC-MS/MS analysis relative to control; assay type: subcellular; settings: time 25.0 min
[20] = target: T2, Calcium/calmodulin-dependent protein kinase type 1D; experiment: Inhibition of CAMK1d in human HeLa cells lysate pre incubated for 15 mins followed by ATP acyl phosphate probe addition and measured after 10 mins by LC-MS/MS analysis; assay type: subcellular; in short: as §1
Target sequence in this assay (Q8IU85 whole entry): as the sequence (Q8IU85 whole entry, looked up) above

[21] = target: Cyclin-dependent kinase 5 (Homo sapiens, UniProt Q00535); experiment: Inhibition of CDK5 in human HeLa cells lysate pre incubated for 15 mins followed by ATP acyl phosphate probe addition and measured after 10 mins by LC-MS/MS analysis; assay type: subcellular; in short: as §2

Chain of Non-receptor tyrosine-protein kinase TNK1 (Q13470 whole entry): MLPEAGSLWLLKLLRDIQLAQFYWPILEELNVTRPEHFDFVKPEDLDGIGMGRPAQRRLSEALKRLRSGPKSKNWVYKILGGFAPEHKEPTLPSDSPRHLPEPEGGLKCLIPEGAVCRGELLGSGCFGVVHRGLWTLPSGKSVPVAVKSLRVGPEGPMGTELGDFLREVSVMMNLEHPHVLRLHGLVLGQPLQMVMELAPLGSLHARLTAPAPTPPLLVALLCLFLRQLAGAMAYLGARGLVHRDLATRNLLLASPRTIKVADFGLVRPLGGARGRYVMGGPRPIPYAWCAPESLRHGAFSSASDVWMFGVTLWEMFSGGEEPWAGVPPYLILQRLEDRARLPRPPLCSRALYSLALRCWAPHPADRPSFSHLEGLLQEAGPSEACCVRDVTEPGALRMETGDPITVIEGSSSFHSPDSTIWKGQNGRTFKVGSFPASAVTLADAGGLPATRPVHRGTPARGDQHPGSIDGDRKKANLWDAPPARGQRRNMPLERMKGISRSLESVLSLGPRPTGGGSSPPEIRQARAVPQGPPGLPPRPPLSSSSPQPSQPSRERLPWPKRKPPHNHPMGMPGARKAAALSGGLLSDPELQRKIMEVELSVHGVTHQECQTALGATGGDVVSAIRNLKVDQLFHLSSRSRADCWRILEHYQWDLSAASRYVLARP
Chain of Dual specificity protein kinase CLK3 (P49761 whole entry, looked up): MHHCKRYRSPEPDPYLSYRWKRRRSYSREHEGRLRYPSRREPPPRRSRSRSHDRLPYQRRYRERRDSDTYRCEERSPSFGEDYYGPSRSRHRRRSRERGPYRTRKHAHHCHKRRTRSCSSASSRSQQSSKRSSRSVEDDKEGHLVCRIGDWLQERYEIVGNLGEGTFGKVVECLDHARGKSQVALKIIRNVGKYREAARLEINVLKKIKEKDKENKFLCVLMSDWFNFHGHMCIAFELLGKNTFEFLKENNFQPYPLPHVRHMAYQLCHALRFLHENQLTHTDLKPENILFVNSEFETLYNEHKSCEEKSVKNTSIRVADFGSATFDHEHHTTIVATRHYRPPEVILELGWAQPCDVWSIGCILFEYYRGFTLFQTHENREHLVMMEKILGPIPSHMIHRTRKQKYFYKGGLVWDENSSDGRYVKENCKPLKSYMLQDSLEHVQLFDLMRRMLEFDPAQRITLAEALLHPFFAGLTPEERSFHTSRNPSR
Chain of Ribosomal protein S6 kinase alpha-5 (O75582 whole entry, looked up, the tested form may be a part): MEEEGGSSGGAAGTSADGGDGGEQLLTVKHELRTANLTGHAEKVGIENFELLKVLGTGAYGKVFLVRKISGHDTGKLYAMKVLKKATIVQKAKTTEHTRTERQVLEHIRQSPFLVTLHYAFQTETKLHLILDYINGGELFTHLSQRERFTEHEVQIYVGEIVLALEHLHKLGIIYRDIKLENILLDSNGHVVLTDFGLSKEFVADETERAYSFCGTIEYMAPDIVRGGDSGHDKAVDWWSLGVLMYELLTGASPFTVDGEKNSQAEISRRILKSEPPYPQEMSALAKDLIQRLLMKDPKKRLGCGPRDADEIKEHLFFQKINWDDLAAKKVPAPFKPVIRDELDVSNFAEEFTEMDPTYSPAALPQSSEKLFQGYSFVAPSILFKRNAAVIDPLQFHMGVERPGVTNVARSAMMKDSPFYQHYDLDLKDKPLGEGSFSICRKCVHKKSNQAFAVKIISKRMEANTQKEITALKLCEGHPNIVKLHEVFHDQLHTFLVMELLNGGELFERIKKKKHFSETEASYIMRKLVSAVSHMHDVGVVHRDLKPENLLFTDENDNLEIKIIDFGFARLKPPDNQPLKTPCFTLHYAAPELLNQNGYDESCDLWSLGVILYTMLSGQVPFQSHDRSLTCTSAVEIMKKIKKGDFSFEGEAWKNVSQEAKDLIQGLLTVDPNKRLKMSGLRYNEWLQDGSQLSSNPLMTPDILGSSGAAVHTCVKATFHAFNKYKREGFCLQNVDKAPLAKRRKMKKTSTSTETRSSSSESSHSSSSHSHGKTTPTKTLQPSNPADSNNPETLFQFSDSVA
Chain of Serine/threonine-protein kinase Chk2 (O96017 whole entry): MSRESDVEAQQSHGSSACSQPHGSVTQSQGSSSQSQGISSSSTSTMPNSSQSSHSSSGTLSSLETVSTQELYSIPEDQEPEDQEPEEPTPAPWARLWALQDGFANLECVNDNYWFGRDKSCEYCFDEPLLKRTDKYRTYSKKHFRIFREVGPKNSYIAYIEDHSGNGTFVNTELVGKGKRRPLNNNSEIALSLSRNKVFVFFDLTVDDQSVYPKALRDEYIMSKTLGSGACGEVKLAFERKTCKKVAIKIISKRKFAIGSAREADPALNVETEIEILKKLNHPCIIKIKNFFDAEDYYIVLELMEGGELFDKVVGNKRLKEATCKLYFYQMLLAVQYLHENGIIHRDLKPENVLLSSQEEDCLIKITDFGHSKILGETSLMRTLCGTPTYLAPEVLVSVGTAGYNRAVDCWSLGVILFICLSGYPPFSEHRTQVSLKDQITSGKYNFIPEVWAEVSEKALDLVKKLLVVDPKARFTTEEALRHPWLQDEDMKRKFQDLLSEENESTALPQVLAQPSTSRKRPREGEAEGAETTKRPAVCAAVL
Chain of Serine/threonine-protein kinase tousled-like 2 (Q86UE8 whole entry, looked up): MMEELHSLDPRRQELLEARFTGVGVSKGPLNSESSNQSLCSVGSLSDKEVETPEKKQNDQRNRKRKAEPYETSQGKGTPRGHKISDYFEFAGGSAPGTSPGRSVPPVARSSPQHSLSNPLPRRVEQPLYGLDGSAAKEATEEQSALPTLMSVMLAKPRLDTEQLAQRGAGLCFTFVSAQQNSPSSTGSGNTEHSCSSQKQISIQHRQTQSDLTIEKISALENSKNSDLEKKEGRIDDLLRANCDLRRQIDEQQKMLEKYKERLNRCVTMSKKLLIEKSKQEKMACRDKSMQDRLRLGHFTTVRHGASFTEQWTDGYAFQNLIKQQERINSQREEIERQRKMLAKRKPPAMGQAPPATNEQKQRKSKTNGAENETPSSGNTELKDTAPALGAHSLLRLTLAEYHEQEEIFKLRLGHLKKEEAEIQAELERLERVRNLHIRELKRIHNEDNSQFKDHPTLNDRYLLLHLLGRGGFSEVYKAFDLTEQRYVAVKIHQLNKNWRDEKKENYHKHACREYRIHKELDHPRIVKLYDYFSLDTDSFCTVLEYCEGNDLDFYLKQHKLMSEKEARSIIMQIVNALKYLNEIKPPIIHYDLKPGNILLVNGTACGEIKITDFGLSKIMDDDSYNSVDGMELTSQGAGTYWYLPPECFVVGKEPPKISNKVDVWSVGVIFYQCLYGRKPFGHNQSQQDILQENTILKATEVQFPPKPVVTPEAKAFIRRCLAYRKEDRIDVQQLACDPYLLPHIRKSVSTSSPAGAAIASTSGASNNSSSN
Chain of Serine/threonine-protein kinase 38 (Q15208 whole entry): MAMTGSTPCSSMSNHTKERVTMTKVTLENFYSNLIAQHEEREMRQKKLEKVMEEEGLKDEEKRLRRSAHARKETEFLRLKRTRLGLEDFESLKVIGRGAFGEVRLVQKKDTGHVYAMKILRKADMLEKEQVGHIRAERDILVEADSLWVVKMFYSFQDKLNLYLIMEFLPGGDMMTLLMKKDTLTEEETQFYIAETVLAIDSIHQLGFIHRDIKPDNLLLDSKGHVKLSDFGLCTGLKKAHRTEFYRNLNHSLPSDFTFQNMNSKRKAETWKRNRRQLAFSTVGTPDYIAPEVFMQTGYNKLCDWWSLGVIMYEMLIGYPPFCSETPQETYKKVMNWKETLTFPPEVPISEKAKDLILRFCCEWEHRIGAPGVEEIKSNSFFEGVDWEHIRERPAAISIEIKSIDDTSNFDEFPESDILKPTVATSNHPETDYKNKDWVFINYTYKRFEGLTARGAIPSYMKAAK
Chain of Serine/threonine-protein kinase B-raf (P15056 whole entry): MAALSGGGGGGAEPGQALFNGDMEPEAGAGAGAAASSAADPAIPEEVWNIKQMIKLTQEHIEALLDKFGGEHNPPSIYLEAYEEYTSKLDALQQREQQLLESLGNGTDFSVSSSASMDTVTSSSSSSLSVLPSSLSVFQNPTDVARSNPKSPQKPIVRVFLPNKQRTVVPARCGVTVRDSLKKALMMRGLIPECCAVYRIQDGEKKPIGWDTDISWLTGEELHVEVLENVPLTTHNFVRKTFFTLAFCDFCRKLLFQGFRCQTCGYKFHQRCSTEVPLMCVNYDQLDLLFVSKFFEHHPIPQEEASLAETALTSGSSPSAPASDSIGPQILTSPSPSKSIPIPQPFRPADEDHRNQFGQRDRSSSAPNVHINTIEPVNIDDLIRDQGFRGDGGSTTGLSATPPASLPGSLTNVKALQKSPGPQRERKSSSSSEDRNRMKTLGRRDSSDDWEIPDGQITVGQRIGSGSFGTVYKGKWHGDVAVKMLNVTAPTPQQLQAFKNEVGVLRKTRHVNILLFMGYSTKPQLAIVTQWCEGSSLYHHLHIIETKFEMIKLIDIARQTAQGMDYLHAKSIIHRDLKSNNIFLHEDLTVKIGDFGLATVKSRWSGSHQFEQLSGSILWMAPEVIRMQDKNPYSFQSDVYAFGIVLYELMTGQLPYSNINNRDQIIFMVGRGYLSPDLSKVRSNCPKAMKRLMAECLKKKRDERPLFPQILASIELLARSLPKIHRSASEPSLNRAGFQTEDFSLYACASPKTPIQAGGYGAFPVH

CCOc1cc(N2CCC(O)CC2)ccc1Nc1ncc2c(n1)N(C)c1ccccc1C(=O)N2C
inhibition [1]: 3.5%
IC50 [2]: > 50 µM
IC50 [3]: 10 µM
inhibition [4]: -2.7%
IC50 [5]: > 50 µM
MRT [6]: 2.2 h
inhibition [7]: 1%
inhibition at 10 µM [8]: 18.1%
inhibition [9]: 4.6%
inhibition [10]: 1.9%
inhibition [11]: 32.6%
inhibition [12]: 4.4%
inhibition at 10 µM [13]: 37.4%
inhibition [14]: 5.3%
inhibition [15]: 2.3%
IC50 [16]: > 50 µM
IC50 [17]: > 50 µM
inhibition at 10 µM [18]: 5.1%
inhibition [19]: 0.4%
IC50 [20]: > 50 µM
IC50 [21]: > 50 µM
